Data on 1 compound can be found in ChEMBL document CHEMBL3627612, “Hirsutinolide Series Inhibit Stat3 Activity, Alter GCN1, MAP1B, Hsp105, G6PD, Vimentin, TrxR1, and Importin α-2 Expression, and Induce Antitumor Effects against Human Glioma” (J Med Chem, 2015).

The structures appear in SMILES notation. Active and inactive are the calls of the source. The rule behind the calls is not given here.

For assay [1], the system named is U-251. The experiment in a line: Induction of apoptosis in human U251MG cells assessed as cleaved caspase 3 level at 0.5 to 10 nM after 24 to 48 hrs by immunoblot analysis. It is filed as functional, cell-based. A digest of the protocol:
(§1)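 U251MG human glioma cells (RPMI or DMEM, 10% FBS, 1% nonessential amino acids) treated for 24 or 48 h, with paclitaxel or staurosporine run alongside. Whole-cell lysates were prepared and analysed by SDS-PAGE and immunoblotting, probing for PARP and caspase 3 cleavage as apoptosis markers.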
A general note: Immunoblotting shows a protein as a band on a membrane.

Assay [2] concerns U-251. In words: Induction of apoptosis in human U251MG cells assessed as PARP level at 0.5 to 10 nM after 24 to 48 hrs by immunoblot analysis. It is filed as functional, cell-based. A digest of the protocol: as §1

With `CN[C@@H]1C[C@H]2O[C@@](C)([C@@H]1OC)n1c3ccccc3c3c4c(c5c6ccccc6n2c5c31)C(=O)NC4`, the result in assay [1] and in assay [2] was Active.
